Measured values: ChEMBL document CHEMBL1138354, “2-(2'-((dimethylamino)methyl)-4'-(fluoroalkoxy)-phenylthio)benzenamine derivatives as serotonin transporter imaging agents” (J Med Chem, 2007)

How the values were obtained:
Nucleic Acid [1] = assay: Ratio of drug level in hypothalamus to cerebellum in rat after 30 mins; assay type: ADME, tissue-based; details: in vivo, 0.5 h
In short: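 Rats, 3 per group, given ¹⁸F tracer (10–100 μCi, 0.2 ml sterile water with 1 mg/mL BSA) into the femoral vein under isoflurane. Brain regions, including hypothalamus, striatum and cerebellum, dissected, weighed and counted. % dose/g calculated against a 1% diluted aliquot of the dose. Region/cerebellum ratio is region %dose/g divided by cerebellum %dose/g. SD of the ratio propagated from both means and SDs.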

Zone of skin [2] = assay: Biodistribution in iv dosed rat skin after 30 mins; assay type: ADME, organism-based; details: in vivo, 0.5 h
In short: (§1)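 Rats, 3 per group, under isoflurane. ¹⁸F tracer (10–100 μCi) in 0.2 ml sterile water with 1 mg/mL BSA injected into the femoral vein. Killed by cervical dislocation under anesthesia at the stated time. Organs removed, weighed and counted. % dose/organ calculated against counts of a 1% diluted aliquot of the injected dose.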

Zone of skin [3] = assay: Biodistribution in iv dosed rat skin after 60 mins; assay type: ADME, organism-based; details: in vivo, 1 h
Blood [4] = assay: Biodistribution in iv dosed rat blood after 2 mins; assay type: ADME, organism-based; details: in vivo
In short: (§2)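 [18F]-labeled tracer was given to rats under isoflurane anesthesia: 0.2 ml sterile water with 1 mg/mL BSA and 10–100 μCi, into the femoral vein. Three rats per group. Animals were killed by cervical dislocation under anesthesia at the stated time. Organs were removed, weighed and counted. Uptake was calculated as percent dose against a 1% aliquot of the injected dose counted alongside.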

Blood [5] = assay: Biodistribution in iv dosed rat blood after 30 mins; assay type: ADME, organism-based; details: in vivo, 0.5 h; in short: as §2
Heart [6] = assay: Biodistribution in iv dosed rat heart after 30 mins; assay type: ADME, organism-based; details: in vivo, 0.5 h; in short: as §2
Liver [7] = assay: Biodistribution in iv dosed rat liver after 2 mins; assay type: ADME, organism-based; details: in vivo; in short: as §2
Pancreas [8] = assay: Biodistribution in iv dosed rat pancreas after 2 mins; assay type: ADME, organism-based; details: in vivo
Pancreas [9] = assay: Biodistribution in iv dosed rat pancreas after 30 mins; assay type: ADME, organism-based; details: in vivo, 0.5 h; in short: as §1
Pancreas [10] = assay: Biodistribution in iv dosed rat pancreas after 60 mins; assay type: ADME, organism-based; details: in vivo, 1 h
Pancreas [11] = assay: Biodistribution in iv dosed rat pancreas after 120 mins; assay type: ADME, organism-based; details: in vivo, 2 h; in short: as §2
Pancreas [12] = assay: Biodistribution in iv dosed rat pancreas after 240 mins; assay type: ADME, organism-based; details: in vivo, 4 h
Spleen [13] = assay: Biodistribution in iv dosed rat spleen after 2 mins; assay type: ADME, organism-based; details: in vivo
Spleen [14] = assay: Biodistribution in iv dosed rat spleen after 120 mins; assay type: ADME, organism-based; details: in vivo, 2 h; in short: as §1
Spleen [15] = assay: Biodistribution in iv dosed rat spleen after 240 mins; assay type: ADME, organism-based; details: in vivo, 4 h
Muscle tissue [16] = assay: Biodistribution in iv dosed rat muscle after 30 mins; assay type: ADME, organism-based; details: in vivo, 0.5 h; in short: as §2
Muscle tissue [17] = assay: Biodistribution in iv dosed rat muscle after 120 mins; assay type: ADME, organism-based; details: in vivo, 2 h; in short: as §2
Bone [18] = assay: Biodistribution in iv dosed rat bone after 120 mins; assay type: ADME, organism-based, Bone element; details: in vivo, 2 h; in short: as §2
Striatum [19] = assay: Biodistribution in iv dosed rat striatum assessed as radioactivity after 120 mins; assay type: ADME, organism-based; details: in vivo, 2 h
Striatum [20] = assay: Biodistribution in iv dosed rat striatum assessed as radioactivity after 240 mins; assay type: ADME, organism-based; details: in vivo, 4 h
Nucleic Acid [21] = assay: Ratio of drug level in hypothalamus to cerebellum in rat assessed as radioactivity after 60 mins; assay type: ADME, tissue-based; details: in vivo, 1 h
Nucleic Acid [22] = assay: Ratio of drug level in hippocampus to cerebellum in rat assessed as radioactivity after 2 mins; assay type: ADME, tissue-based; details: in vivo
Nucleic Acid [23] = assay: Ratio of drug level in striatum to cerebellum in rat assessed as radioactivity after 60 mins; assay type: ADME, tissue-based; details: in vivo, 1 h
Lung = assay: Biodistribution in iv dosed rat lung after 360 mins; assay type: ADME, organism-based; details: in vivo, 6 h; in short: as §2
Liver [24] = assay: Biodistribution in iv dosed rat liver after 360 mins; assay type: ADME, organism-based; details: in vivo, 6 h; in short: as §2
Kidney = assay: Biodistribution in iv dosed rat kidney after 360 mins; assay type: ADME, organism-based; details: in vivo, 6 h; in short: as §2
Muscle tissue [25] = assay: Biodistribution in iv dosed rat muscle after 360 mins; assay type: ADME, organism-based; details: in vivo, 6 h; in short: as §2
Bone [26] = assay: Biodistribution in iv dosed rat bone after 360 mins; assay type: ADME, organism-based, Bone element; details: in vivo, 6 h; in short: as §2
Zone of skin [27] = assay: Biodistribution in iv dosed rat skin after 360 mins; assay type: ADME, organism-based; details: in vivo, 6 h
Blood [28] = assay: Biodistribution in iv dosed rat blood after 360 mins; assay type: ADME, organism-based; details: in vivo, 6 h; in short: as §2
Heart [29] = assay: Biodistribution in iv dosed rat heart after 360 mins; assay type: ADME, organism-based; details: in vivo, 6 h; in short: as §2
Spleen [30] = assay: Biodistribution in iv dosed rat spleen after 360 mins; assay type: ADME, organism-based; details: in vivo, 6 h
Brain = assay: Biodistribution in iv dosed rat brain after 360 mins; assay type: ADME, organism-based; details: in vivo, 6 h; in short: as §2
Nucleic Acid [31] = assay: Ratio of drug level in hypothalamus to cerebellum in rat after 360 mins; assay type: ADME, tissue-based; details: in vivo, 6 h
Nucleic Acid [32] = assay: Ratio of drug level in hippocampus to cerebellum in rat after 360 mins; assay type: ADME, tissue-based; details: in vivo, 6 h
Nucleic Acid [33] = assay: Ratio of drug level in cortex to cerebellum in rat after 360 mins; assay type: ADME, tissue-based; details: in vivo, 6 h
Nucleic Acid [34] = assay: Ratio of drug level in striatum to cerebellum in rat after 360 mins; assay type: ADME, tissue-based; details: in vivo, 6 h

`CN(C)Cc1cc(OCC[18F])ccc1Sc1ccccc1N` was tested, and the Ratio (Nucleic Acid [1]) was 3.79, the Drug uptake (Zone of skin [2]) was 8.66 %ID and the Drug uptake (Zone of skin [3]) was 8.44 %ID. For the same molecule, the Drug uptake (Blood [4]) was 11.86 %ID, the Drug uptake (Blood [5]) was 4.74 %ID and the Drug uptake (Heart [6]) was 0.17 %ID. For the same molecule, the Drug uptake (Liver [7]) was 9.9 %ID, the Drug uptake (Pancreas [8]) was 0.92 %ID and the Drug uptake (Pancreas [9]) was 0.24 %ID. For the same molecule, the Drug uptake (Pancreas [10]) was 0.19 %ID, the Drug uptake (Pancreas [11]) was 0.08 %ID and the Drug uptake (Pancreas [12]) was 0.04 %ID. The Drug uptake (Spleen [13]) was 1.22 %ID, the Drug uptake (Spleen [14]) was 0.26 %ID and the Drug uptake (Spleen [15]) was 0.09 %ID. For the same molecule, the Drug uptake (Muscle tissue [16]) was 9.46 %ID, the Drug uptake (Muscle tissue [17]) was 4.24 %ID and the Drug uptake (Bone [18]) was 2.92 %ID. For the same molecule, the Drug uptake (Striatum [19]) was 0.36 % ID/g, the Drug uptake (Striatum [20]) was 0.08 % ID/g and the Ratio (Nucleic Acid [21]) was 5.52. It also gave a Ratio (Nucleic Acid [22]) of 1.19 and a Ratio (Nucleic Acid [23]) of 3.87.
`CN(C)Cc1cc(OCC[18F])ccc1Sc1ccc(Br)cc1N` gave a Drug uptake (Lung) of 1.89 %ID, a Drug uptake (Liver [24]) of 1.86 %ID and a Drug uptake (Kidney) of 1.13 %ID. It also gave a Drug uptake (Muscle tissue [25]) of 8.98 %ID, a Drug uptake (Bone [26]) of 15.3 %ID and a Ratio (Nucleic Acid [1]) of 2.04. For the same molecule, the Drug uptake (Zone of skin [2]) was 7.06 %ID, the Drug uptake (Zone of skin [3]) was 7.86 %ID and the Drug uptake (Blood [4]) was 4.67 %ID. For the same molecule, the Drug uptake (Blood [5]) was 5.7 %ID, the Drug uptake (Heart [6]) was 0.23 %ID and the Drug uptake (Liver [7]) was 11.1 %ID. For the same molecule, the Drug uptake (Spleen [13]) was 1.05 %ID, the Drug uptake (Spleen [14]) was 0.54 %ID and the Drug uptake (Spleen [15]) was 0.39 %ID. For the same molecule, the Drug uptake (Muscle tissue [16]) was 15.9 %ID, the Drug uptake (Muscle tissue [17]) was 10.2 %ID and the Drug uptake (Bone [18]) was 9.3 %ID. For the same molecule, the Drug uptake (Striatum [19]) was 1.37 % ID/g, the Drug uptake (Striatum [20]) was 0.98 % ID/g and the Ratio (Nucleic Acid [21]) was 2.97. It also gave a Ratio (Nucleic Acid [22]) of 0.88, a Ratio (Nucleic Acid [23]) of 2.76 and a Drug uptake (Zone of skin [27]) of 6.52 %ID. It also gave a Drug uptake (Blood [28]) of 4.75 %ID, a Drug uptake (Heart [29]) of 0.13 %ID and a Drug uptake (Spleen [30]) of 0.29 %ID. It also gave a Drug uptake (Brain) of 1.36 %ID, a Ratio (Nucleic Acid [31]) of 4.32 and a Ratio (Nucleic Acid [32]) of 3.08. The Ratio (Nucleic Acid [33]) was 3.2 and the Ratio (Nucleic Acid [34]) was 3.8.
